One compound from ChEMBL document CHEMBL1821594, “Synthesis and anticancer evaluation of novel 2-cyclopropylimidazo[2,1-b][1,3,4]-thiadiazole derivatives” (2011) can be followed below.

The test system of experiment [1] is HCT-116. Kind of experiment: Antitumor activity against human HCT116 cells after 48 hrs by SRB assay. The experiment is classed as functional. The conditions noted are these: HCT-116, 48 h. In short, it runs like this:
(§1)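 Cells grown in RPMI 1640 with 5% FBS and 2 mM L-glutamine and seeded at 5000–40,000 cells/well according to doubling time. They were preincubated 24 h at 37 °C, 5% CO2, then exposed to DMSO-solubilized compound for 48 h. Adherent cells were fixed with cold TCA (10% final), suspension cells with 16% final. Stained with 0.4% SRB; absorbance at 515 nm. Percent growth calculated against time-zero and control plates.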
(In general: The SRB assay estimates cell density from bound dye.)

Experiment [2] relates to MDA-MB-231. Kind of experiment: Antitumor activity against human MDA-MB-231 cells after 48 hrs by SRB assay. The format is functional. The conditions noted are these: MDA-MB-231, 48 h. Put shortly: as §1
[3] abbreviates: read-out: LC50 (the source's name).

A value given as a limit tells only on which side of the number the result lay.

The GI50 is the concentration giving 50% growth inhibition. A word on the TGI: it is the concentration giving total growth inhibition. Higher therefore signals less potent growth arrest. With `Clc1ccc(-c2nc3sc(C4CC4)nn3c2Br)cc1`, the 50% growth inhibitory concentration (GI50) in experiment [1] was 2.96 µM; in experiment [2], 6.59 µM. The concentration for total growth inhibition (TGI) in experiment [1] and in experiment [2] was greater than 100 µM throughout. Besides, the CC50 in experiment [1] (setting [3]) and in experiment [2] (setting [3]) was greater than 100 µM throughout.
